GRIN3A LBD mod – modulates the human NR3A ligand-binding domain; NR3A LBD differential scanning fluorimetry, Tm shift; 0% = protein alone, 100% = glycine-bound protein; Tm shift relative to glycine control, % at 25 µM; 340,000 compounds, 2.5% hits; AID 1259313;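 active = melting temperature shift of at least 10% of the positive control shift, at one fixed dose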
PAFAH1B3 inh – PAFAH1B3 (human) inhibition | 340,000 compounds, 0.28% hits | inhibition, % at 3.39 µM | Q15102 | recombinant PAFAH1B3, FP-rhodamine probe, fluorescence polarization;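 active = inhibition above the screen-wide average of all tested compounds plus 3 SD, cut at about 25% in these data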;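 also: 0% = enzyme with DMSO only and 100% = wells lacking PAFAH1B3 protein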
Target sequence (Q15102 whole entry, looked up): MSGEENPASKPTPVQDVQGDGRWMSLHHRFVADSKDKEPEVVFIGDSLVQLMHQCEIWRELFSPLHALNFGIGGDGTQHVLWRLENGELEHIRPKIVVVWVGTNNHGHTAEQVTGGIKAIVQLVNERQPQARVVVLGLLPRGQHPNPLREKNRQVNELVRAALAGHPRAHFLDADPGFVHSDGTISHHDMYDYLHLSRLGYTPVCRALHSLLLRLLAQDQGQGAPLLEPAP
PAFAH1B2 inh – PAFAH1B2 (human) inhibition; recombinant PAFAH1B2, FP-rhodamine activity probe, fluorescence polarization; 340,000 compounds, 1.2% hits; AID 492953; P68402; inhibition, % at 3.39 µM;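 active = inhibition above the mean of all tested compounds plus 3 SD, cut at about 24% in these data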;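 also: 0% = enzyme with DMSO and 100% = wells lacking PAFAH1B2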
PAFAH2 inh – PAFAH2 (human) inhibition; Q99487; recombinant PAFAH2, FP-rhodamine activity probe, fluorescence polarization; inhibition, % at 3.39 µM; 340,000 compounds, 0.99% hits; AID 492956;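 active = inhibition above the mean over all tested compounds plus 3 SD, cut at about 30% in these data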;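 also: inhibitors block probe labeling of enzyme so polarization drops; 0% = enzyme with DMSO and 100% = wells lacking PAFAH2 protein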
UCH37 DUB inh – human UCH37 deubiquitinating enzyme inhibition. purified proteasome/UCH37, Ub-AMC cleavage fluorescence. 330,000 compounds, 0.33% hits. inhibition, % (concentration not given with the values). Q9Y5K5;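 active = mean inhibition over replicate wells above about 20%, limit read from the data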;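 also: 0% = compound-free wells with enzyme and 100% = wells lacking proteasome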
Target sequence (Q9Y5K5 whole entry, looked up): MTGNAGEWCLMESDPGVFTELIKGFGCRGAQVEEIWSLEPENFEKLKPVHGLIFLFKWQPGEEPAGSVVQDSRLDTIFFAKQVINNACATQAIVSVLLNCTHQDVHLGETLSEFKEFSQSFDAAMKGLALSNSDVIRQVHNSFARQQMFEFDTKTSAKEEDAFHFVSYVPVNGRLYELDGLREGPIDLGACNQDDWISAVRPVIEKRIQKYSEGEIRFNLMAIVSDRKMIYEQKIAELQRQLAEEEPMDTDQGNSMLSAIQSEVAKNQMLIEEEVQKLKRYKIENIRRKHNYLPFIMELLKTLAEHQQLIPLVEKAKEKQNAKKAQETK
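System: Proteasome-associated human UCH37 deubiquitinase; Input: 0.15 nM proteasome in added enzyme buffer; Also added: Ub-AMC substrate from 1 µM stock; Incubation: 30 min compound-proteasome preincubation then 25 min substrate reaction, room temperature; Detection: fluorescence, ex 355 nm, em 460 nm; Read-out: % inhibition of Ub-AMC cleavage fluorescence; Benchmarks: no-proteasome and no-compound wells.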
pPAFAH inh – inhibitors of human plasma PAF acetylhydrolase (pPAFAH) | Q13093 | recombinant pPAFAH, FP-rhodamine probe fluorescence polarization | inhibition, % at 3.39 µM | 330,000 compounds, 1.5% hits;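 active = inhibition above the mean inhibition across the screen plus 3 SD, cut at about 25% in these data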;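 also: inhibitors block binding of the rhodamine activity-based probe so polarization drops; 0% = enzyme with DMSO and 100% = wells lacking pPAFAH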
Starred values were filed as active, the others as inactive; i = inactive; x = not tested or not shown. Hits are enriched below; roughly 4.8% of the tested compounds scored in any of these assays.

SMILES	GRIN3A LBD mod	PAFAH1B3 inh	PAFAH1B2 inh	PAFAH2 inh	UCH37 DUB inh	pPAFAH inh
CN(C)N=Cc1cn(-c2ccccc2)nc1-c1cccnc1	x	x	x	x	1	x
CCC(C)(C)NC(=O)C(c1cccn1C)N(C(=O)Cn1nnc2ccccc21)c1ccc(OC)cc1 (centres undefined)	11*	4	9	-4	2	-3
COc1ccc(CC(=O)N/N=C(\C)CC(=O)Nc2ccc(N(C)C)cc2)cc1	-1	2	-2	3	x	5
Cc1cccc(C=NN(CCO)C2=NS(=O)(=O)c3ccccc32)c1	x	x	x	x	3	x
Cc1ccccc1-n1c(=C(C#N)C(=O)Nc2ccccc2)sc(=Cc2ccco2)c1=O	x	x	x	x	3	x
CCOc1ccc(C(Nc2cccnc2)c2cc(Cl)c3cccnc3c2O)cc1 (centres undefined)	-1	9	-2	-1	22*	14
COc1ccc2o/c(=N\O)c(C(=O)Nc3ccc(C)cc3)cc2c1	16*	-9	3	-9	x	x
Cc1nnsc1Sc1ccccn1	-2	-2	3	-2	2	-2
Cc1ccc([C@@H]2CC=C(C(=O)O)CN2S(=O)(=O)c2ccc(C)cc2)cc1	0	14	29*	-3	4	5
CC(=O)Nc1cccc(NC(=O)Nc2cccc(F)c2)c1	29*	12	0	-1	4	0
O=C(NN=Cc1ccc(OC(=O)c2ccccc2Cl)cc1)c1ccccn1	x	x	x	x	-10	x
O=C(Cc1cccc([N+](=O)[O-])c1)Nc1ccc(C(=O)N2CCOCC2)cc1	-3	10	4	-1	29*	1
CCNC(=S)NN=Cc1cccc(C)c1	x	x	x	x	5	x
Cc1ccc(S(=O)(=O)NN=Cc2cccs2)cc1	x	x	x	x	4	x
O=c1c2ccccc2ncn1CCCSc1ccc(Cl)cc1	0	7	51*	6	-1	5
CCc1ccc(NS(=O)(=O)c2ccc(OC)c3ncccc23)cc1	-1	3	5	14	1	23
COc1ccc(C=NNC(=O)c2cc(-c3ccccc3OC(C)C)nc3ccccc23)cc1CN1CCOCC1	x	x	x	x	1	x
CC1=Nc2ccccc2/C1=C/c1nc(-c2ccc(C)s2)oc1O	20*	4	0	10	5	11
CCCc1ncc(C(O)c2cccc3ccccc23)n1C (centres undefined)	12*	4	0	12	-1	2
O=C1CNC(=S)N1Cc1ccccc1	-21	4	4	1	5	3
C=CCCC(=O)Nc1nc(C)c(-c2csc(Nc3cc(OC)ccc3OC)n2)s1	-2	12	3	-11	-3	34*
COc1ccnc(N2CCN(c3cccc(C(F)(F)F)c3)CC2)c1C#N	-6	-4	-4	-3	-3	-1
N#Cc1nc(-c2ccc(OCc3ccc(Cl)cc3)cc2)oc1N1CCC(C(N)=O)CC1	28*	3	6	2	-2	5
COc1ccccc1N(CC(=O)NN=Cc1c(O)ccc2ccccc12)S(C)(=O)=O	x	x	x	x	0	x
CC(C)(C)[C@@H]1CCC(=O)N(CC[C@H](N=[N+]=[N-])c2ccccc2)CC1	0	5	18	13	28*	-2
SMILES	GRIN3A LBD mod	PAFAH1B3 inh	PAFAH1B2 inh	PAFAH2 inh	UCH37 DUB inh	pPAFAH inh
Fc1cccc(NCCc2c[nH]c3ccccc23)n1	15*	10	4	-10	0	0
COc1ccc2sc(NC(=O)NC(=O)c3c(Cl)cccc3Cl)nc2c1	18*	-2	0	0	4	6
Cc1cccc(Nc2nc(N)nc(-c3oc4ccccc4c3C)n2)c1	4	-7	-5	-21	-11	-29
COC(=O)c1ccc(NN=Cc2cc([N+](=O)[O-])cc(OC)c2O)cc1	x	x	x	x	8	x
O=C(O)c1ccc(-n2c(O)c(C=C3N=c4ccccc4=N3)sc2=S)cc1	-2	3	8	-2	9	24
Cc1cc(C(=O)Nc2cccc(O)c2)c(C)o1	17*	7	9	-4	6	-2
Fc1ccc(C=Nn2c(C3CCCCC3)n[nH]c2=S)cc1	x	x	x	x	1	x
O=C(CN1C(=O)NC(Cc2ccccc2)C1=O)Nc1ccc(F)c(Cl)c1 (centres undefined)	29*	-4	6	-2	1	0
O=[N+]([O-])/C=C/c1cn(Cc2ccc(Cl)cc2)c2ccccc12	-5	3	3	-7	20*	7
CCOC(=O)CCCc1ccc(C(C)=NNC(=S)NC)cc1	x	x	x	x	3	x
COc1ccc(/C=N\NC(=O)c2ccccc2[N+](=O)[O-])cc1COc1c(F)c(F)c(F)c(F)c1F	10*	-4	-2	-16	x	10
Cc1nc(Nc2ccccc2)c2oc3ccc(Cl)cc3c2n1	16*	5	-2	-2	-176	4
O=Cc1ccc(C(=O)OCC(=O)N2CCCC2)cc1	0	0	-2	-6	2	2
O=C(COC(=O)CC1CC2CCC1C2)Nc1cccc(S(=O)(=O)NC2=NCCCCC2)c1 (centres undefined)	-1	5	6	29	4	10
COc1ccc(OC)c(/C=N/NC(=O)CCc2ccc(O)c(O)c2)c1	22*	-1	6	3	x	17
Cc1ccsc1C=NNc1ncc(Cl)cc1Cl	x	x	x	x	-1	x
O=C(CSc1nc2ccccc2n1CCc1ccccc1)N1CCOCC1	-4	-3	-1	1	1	-2
O=[N+]([O-])c1cccc(C=Nn2c(COc3ccccc3)n[nH]c2=S)c1	x	x	x	x	5	x
CCN(CC)S(=O)(=O)c1ccc(N/N=C/c2ccc(O)cc2O)nc1	24*	12	4	0	x	3
Cc1ccsc1C=NNS(=O)(=O)c1ccc([N+](=O)[O-])cc1	x	x	x	x	7	x
COc1ccc(-c2cc(=O)[nH][nH]2)cc1OC	13*	2	1	0	11	1
CN1CCN(c2ccc(NC(=O)c3cccs3)cc2)CC1	-6	11	4	5	1	1
COc1ccc(/C=C/C(=O)NC(=S)Nc2ccccc2C(=O)NC2CCCCC2)cc1	28*	-6	-1	-8	7	-2
N#CCC(=O)NN=Cc1cc([N+](=O)[O-])ccc1N1CCCC1	x	x	x	x	4	x
Cc1oc2ccc(OCc3cccc(Cl)c3)cc2c1C(=O)O	-1	-8	9	1	2	x
CCOC(=O)C1CCN(C(=O)COC(=O)c2ccc([N+](=O)[O-])o2)CC1	2	10	3	12	20*	4
COc1cc(/C=C2/SC(=NCc3ccccc3)N(Cc3ccccc3)C2=O)ccc1O	13*	-3	-7	-9	4	8

Screening data (PubChem BioAssay)
